Calls of active or inactive are those of the source. The rule behind the calls is not given here.
Columns and labels:
[1] = Stability in human microsomes assessed as parent compound remaining after 30 mins; format: ADME, Microsome; conditions: read-out: Stabilty
[2] = molecular target: CYP2C9 (Homo sapiens, UniProt P11712); assay: Inhibition of CYP2C9 (unknown origin) assessed as residual activity; format: ADME
[3] = molecular target: T1, Nuclear factor erythroid 2-related factor 2 (Mus musculus) (UniProt Q60795); assay: Activation of Nrf2 in mouse BV-2 cells assessed as increase in nuclear Nrf2 levels at 10 uM after 6 hrs by Western blot analysis relative to control; format: cell-based; conditions: filed as activator
T1 sequence (whole entry): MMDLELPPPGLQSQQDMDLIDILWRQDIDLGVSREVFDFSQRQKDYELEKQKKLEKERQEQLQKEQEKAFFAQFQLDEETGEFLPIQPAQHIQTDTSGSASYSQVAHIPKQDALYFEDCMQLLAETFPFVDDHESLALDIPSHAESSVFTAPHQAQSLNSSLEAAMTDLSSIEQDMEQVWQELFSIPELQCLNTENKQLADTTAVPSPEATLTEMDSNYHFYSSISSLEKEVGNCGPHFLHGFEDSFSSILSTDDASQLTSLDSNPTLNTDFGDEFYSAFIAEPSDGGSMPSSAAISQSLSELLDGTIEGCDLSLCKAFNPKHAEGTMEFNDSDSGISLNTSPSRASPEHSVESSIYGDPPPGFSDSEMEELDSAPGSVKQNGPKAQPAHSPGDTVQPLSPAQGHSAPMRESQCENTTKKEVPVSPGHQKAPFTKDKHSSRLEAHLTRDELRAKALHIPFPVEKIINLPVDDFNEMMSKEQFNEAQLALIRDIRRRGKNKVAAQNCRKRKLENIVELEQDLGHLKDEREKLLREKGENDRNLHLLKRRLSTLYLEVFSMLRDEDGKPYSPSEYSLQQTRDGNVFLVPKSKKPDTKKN

[4] = molecular target: T1, Nuclear factor erythroid 2-related factor 2 (Mus musculus); assay: Activation of Nrf2 in mouse BV-2 cells assessed as increase in HO1 mRNA expression after 6 hrs by RT-qPCR analysis; format: cell-based; conditions: filed as activator, dose 0.03-1 µM
Outline: (§1)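 BV-2 cells exposed to a range of concentrations for 6 h. Ho1, Gclc, Gclm and Sod1 mRNA quantified by RT-qPCR and expressed relative to vehicle-treated control. Mean ± SEM, n = 3; Student's t-test.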

[5] = molecular target: T1, Nuclear factor erythroid 2-related factor 2 (Mus musculus); assay: Activation of Nrf2 in mouse BV-2 cells assessed as increase in Gclm mRNA expression at 1 uM after 6 hrs by RT-qPCR analysis relative to control; format: cell-based; conditions: filed as activator; outline: as §1
[6] = molecular target: T1, Nuclear factor erythroid 2-related factor 2 (Mus musculus); assay: Activation of Nrf2 in mouse BV-2 cells assessed as increase in HO1 expression at 10 uM after 6 hrs by Western blot analysis relative to control; format: cell-based; conditions: filed as activator
Outline: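 BV-2 microglia grown in RPMI-1640 with 10% FBS, penicillin-streptomycin and 2 mM L-glutamine at 37 °C, 5% CO2. Cells exposed to a range of concentrations for 6 h, then HO-1, GCLC, GCLM and SOD1 protein measured by Western blot. Band intensity normalized to β-actin and given as fold of vehicle control. Mean ± SEM, n = 3, three separate experiments.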

[7] = test system: BV-2; assay: Antiinflammatory activity in mouse BV-2 cells assessed as inhibition of LPS-induced iNOS expression at 2 uM preincubated for 6 hrs followed by LPS stimulation and measured after 24 hrs by Western blot analysis; format: functional, cell-based; conditions: time 30.0 hrs
Outline: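 BV-2 cells pretreated with compound, then stimulated with LPS. iNOS protein measured by Western blot with β-actin as internal control. Mean ± SEM, n = 3, three separate experiments.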

[8] = test system: Mus musculus; assay: Neuroprotective activity in MPTP-induced C57BL/6 mouse model of Parkinson's disease assessed as ability to pull and climb to the top of the hanger at 30 mg/kg, po pretreated for 1 day followed by MPTP challenge and subsequent compound dosing for 2 days measured 6 days post MPTP challenge by coat-hanger test; format: functional, organism-based; conditions: time 7.0 day
Outline: (§2)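 Male C57BL/6 mice, 10 weeks old, 23–26 g, n = 10 per group. Dosed 30 mg/kg p.o. for 3 consecutive days in 10% N-methyl-2-pyrrolidone/20% Tween-80 in water. On day 2, MPTP-HCl 20 mg/kg i.p. given four times at 2 h intervals. Coat-hanger (scored 1–5, test done twice) and vertical grid tests run 6 days after MPTP. Brains taken next day for anti-TH immunohistochemistry (1:1000, DAB).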

[9] = test system: Mus musculus; assay: Neuroprotective activity in MPTP-induced C57BL/6 mouse model of Parkinson's disease assessed as reduction in tyrosine hydroxylase-positive cell loss at 30 mg/kg, po pretreated for 1 day followed by MPTP challenge and subsequent compound dosing for 2 days measured 6 days post-MPTP challenge by immunohistochemistry analysis relative to control; format: functional; design: scale not given: the % may be the effect or the level left; conditions: time 7 day; outline: as §2
[10] = test system: BV-2; assay: Inhibition of nitric oxide production in LPS-stimulated mouse BV-2 cells harboring Nrf2 siRNA at 100 nM cotreated with LPS for 24 hrs by griess assay

CYP2C9, sequence (P11712 whole entry): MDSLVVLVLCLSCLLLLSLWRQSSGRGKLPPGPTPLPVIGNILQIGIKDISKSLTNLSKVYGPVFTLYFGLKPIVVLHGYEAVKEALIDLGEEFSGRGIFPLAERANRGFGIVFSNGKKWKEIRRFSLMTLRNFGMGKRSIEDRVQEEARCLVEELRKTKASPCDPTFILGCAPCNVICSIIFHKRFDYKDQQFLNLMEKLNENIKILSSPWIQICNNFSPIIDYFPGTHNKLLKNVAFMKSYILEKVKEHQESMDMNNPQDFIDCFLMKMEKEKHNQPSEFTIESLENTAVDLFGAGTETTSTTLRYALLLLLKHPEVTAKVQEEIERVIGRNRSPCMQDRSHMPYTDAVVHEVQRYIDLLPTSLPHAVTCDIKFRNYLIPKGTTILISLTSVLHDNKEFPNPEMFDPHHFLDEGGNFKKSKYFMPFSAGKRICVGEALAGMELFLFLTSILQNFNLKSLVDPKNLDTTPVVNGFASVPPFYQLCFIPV

remaining at 0.5 h [1]: 66%
activity [2]: 69.1%
fold change (FC) [3]: 22.6
Activity [4]: Dose-dependent effect
fold change (FC) [5]: 6.9
fold change (FC) [6]: 17.6
Compound: O=S(=O)(/C=C/c1ncccc1Cl)c1ccccc1Cl
inhibition [7]: Active
Activity [8]: Active
activity [9]: 65%
inhibition [10]: inactive
